Assay results reported in publication PMC4455945 (Journal of the American Chemical Society, 2015).
Peptide text beside a SMILES is read from it. * marks the point of attachment. Cbz = O=C(OCc1ccccc1)*

Tests used:
[1] = target: Purified 26S proteasome (Homo sapiens, UniProt P20618+P28074); experiment: Cleavage of Suc-LLVY-AMC by purified 26S proteasome; format: biochemical
[2] = system: HEK293-T cells; experiment: Anti-Ub Western blot of poly-ubiquitin conjugates in HEK293-T cells; format: cell-based; details: relative to vehicle-treated cells
[3] = system: HEK-293T cells; experiment: Cell viability of HEK-293T cells; format: cell-based; details: concentration of 100 μM
Outline: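 HEK-293T cells were tested alongside multiple myeloma lines after exposure to test peptoids. Viability was read as fluorescence (RFU).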

[4] = target: T1, Rpn13 (Homo sapiens, UniProt Q16186); experiment: FP competition against fluorescently labeled 11 bound to Rpn13; format: binding; details: increasing amounts of competitor
T1 sequence (Q16186 whole entry): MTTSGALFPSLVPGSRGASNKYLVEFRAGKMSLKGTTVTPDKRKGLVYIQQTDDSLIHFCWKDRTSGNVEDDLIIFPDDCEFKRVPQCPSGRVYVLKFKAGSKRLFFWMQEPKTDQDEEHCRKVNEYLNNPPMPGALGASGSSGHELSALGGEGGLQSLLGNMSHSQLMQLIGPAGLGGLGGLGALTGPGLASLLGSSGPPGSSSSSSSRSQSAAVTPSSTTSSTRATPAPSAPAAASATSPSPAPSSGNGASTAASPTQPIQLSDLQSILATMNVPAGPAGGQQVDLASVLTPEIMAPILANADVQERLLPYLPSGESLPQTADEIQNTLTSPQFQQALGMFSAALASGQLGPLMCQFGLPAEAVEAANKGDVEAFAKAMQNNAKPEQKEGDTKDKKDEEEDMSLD
Outline: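 Rpn13 pre-incubated with fluorescein-labelled test peptoid to form the complex, then challenged with increasing amounts of unlabelled competitor: either a covalent Rpn13 inhibitor reported to react at Cys88, or the unlabelled form of the same peptoid. Read-out is the change in fluorescence polarization.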

[5] = target: T1, Rpn13; details: assay not described; cited from earlier work

In the case of `CC(C)C[C@H](NC(=O)[C@H](Cc1ccccc1)NC(=O)c1cnccn1)B(O)O` [Bortezomib], the “effect on hydrolysis of the fluorogenic peptide (fluorescence)” value [1] is reported as “dose-sensitive decrease of fluorescence”.
With `CC(C)C[C@@H](C=O)NC(=O)[C@H](CC(C)C)NC(=O)[C@H](CC(C)C)NC(=O)OCc1ccccc1` [MG-132] (Cbz-Leu-Leu-Leu-aldehyde) the “accumulation of ubiquitylated proteins” value [2] was “accumulation of ubiquitylated proteins does occur” and the “cell death of HEK-293T cells at 100 μM” value [3] was “no significant cell death”.
In the case of `Cl.N[C@@H](Cc1ccccc1)C(=O)N1C/C(=C/c2ccc(Cl)c(Cl)c2)C(=O)/C(=C\c2ccc(Cl)c(Cl)c2)C1` [RA-190], the “competition of the fluorescently labeled 11-Rpn13 complex (FP signal)” value [4] is listed as “insensitive” and the IC50 [5] is listed as 100 nM.
